For the assay, the target named is T1, Nucleotide-binding oligomerization domain-containing protein 1 (Homo sapiens, UniProt Q9Y239).
T1 sequence (Q9Y239 whole entry): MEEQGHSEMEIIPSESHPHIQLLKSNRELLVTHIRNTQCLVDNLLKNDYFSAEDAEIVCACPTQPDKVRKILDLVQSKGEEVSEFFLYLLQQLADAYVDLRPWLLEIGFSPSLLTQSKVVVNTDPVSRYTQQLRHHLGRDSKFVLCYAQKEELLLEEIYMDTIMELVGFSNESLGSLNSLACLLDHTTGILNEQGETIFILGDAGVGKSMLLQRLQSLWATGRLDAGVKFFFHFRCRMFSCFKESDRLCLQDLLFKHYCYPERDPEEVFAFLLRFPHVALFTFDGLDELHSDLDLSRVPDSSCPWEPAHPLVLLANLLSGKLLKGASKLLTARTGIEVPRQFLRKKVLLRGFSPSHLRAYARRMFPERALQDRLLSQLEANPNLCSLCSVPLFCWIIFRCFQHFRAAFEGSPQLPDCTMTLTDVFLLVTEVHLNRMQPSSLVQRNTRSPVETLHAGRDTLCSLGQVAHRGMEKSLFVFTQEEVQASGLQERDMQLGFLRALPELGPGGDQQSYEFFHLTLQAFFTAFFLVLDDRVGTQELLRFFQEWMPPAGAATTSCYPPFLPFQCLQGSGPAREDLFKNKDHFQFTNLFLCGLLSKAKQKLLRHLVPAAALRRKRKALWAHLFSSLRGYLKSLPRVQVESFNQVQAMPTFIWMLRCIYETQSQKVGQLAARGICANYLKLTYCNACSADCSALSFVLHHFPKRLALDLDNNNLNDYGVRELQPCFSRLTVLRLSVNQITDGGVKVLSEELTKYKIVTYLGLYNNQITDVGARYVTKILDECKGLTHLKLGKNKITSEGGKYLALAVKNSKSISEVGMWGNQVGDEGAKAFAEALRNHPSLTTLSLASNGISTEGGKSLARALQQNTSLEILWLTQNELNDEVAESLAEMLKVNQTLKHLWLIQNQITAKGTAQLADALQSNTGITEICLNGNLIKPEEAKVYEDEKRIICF
Kind of assay: Agonist activity at human NOD-1 expressed in human HEK293 cells assessed as NF-kappaB induction by spectrophotometric analysis. The format is functional, cell-based. The method in brief: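 HEK-Blue cells (HEK293 stably transfected with human Nod1 and an NF-κB/AP-1-inducible secreted alkaline phosphatase reporter) were kept in selection medium with zeocin and normocin. Cells at ~10^5 cells/mL were grown to confluency and then given graded compound concentrations. Supernatant sAP was read spectrophotometrically at 620 nm with an alkaline phosphatase-specific chromogen.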

pEC50: −log10 of the molar value. Bounds are passed on as bounds.

The pEC50 is the negative decadic logarithm of the EC50, by convention in mol/L.

Turning to `CCCCCCCCCCCCN[C@H](CCC(=O)NC(CCCC(N)C(=O)O)C(=O)O)C(=O)O` (some centres not stated), the pEC50 is 10.64.
As to `CCCCCCCCCCCC(=O)N[C@H](CCC(=O)NC(CCCC(N)C(=O)O)C(=O)O)C(=O)OCC` (some centres not stated), the pEC50 is 10.16.
Next, `CCCCCCCCCCCOC(=O)CCCC(=O)NC(CCCC(N)C(=O)O)C(=O)O` (configuration not stated): 9.41.
Next, `CCCCCCCCCCCC(=O)N[C@H](CCC(=O)NC(CCCC1NC(N)=NC1=O)C(=O)O)C(=O)O` (some centres not stated): 8.88; `CCCCCCCCCCCOC(=O)[C@H](N)CCC(=O)NC(CCCC(N)C(=O)O)C(=O)O` (some centres not stated): 10.18.
Next, `CCCCCCCCCCCC(=O)N[C@H](CCC(=O)N[C@H](CCCCN)C(=O)O)C(=O)O`: less than 7.00; `CCCCCCCCCCCCCCCCN(CCCCCCCCCCCCCCCC)[C@H](CCC(=O)NC(CCCC(N)C(=O)O)C(=O)O)C(=O)O` (some centres not stated): 9.92; `CCCCCCCCN(CCCCCCCC)[C@H](CCC(=O)NC(CCCC(N)C(=O)O)C(=O)O)C(=O)O` (some centres not stated): 9.70.
Regarding `CCCCCCCCCCCC(=O)N[C@H](CCC(=O)NCCCCCN)C(=O)O`, the pEC50 is less than 7.00.
With `CCCCCCCCCCCC(=O)N[C@H](CCC(=O)NC(CCCCC(=O)O)C(=O)O)C(=O)O` (some centres not stated), the pEC50 is less than 7.00.
As for `CCCCCCCCCCCC(=O)N[C@H](CCC(=O)NC(CCCC(NC(=N)N)C(=O)O)C(=O)O)C(=O)O` (some centres not stated), the pEC50 was 9.21.
On to `CCCCCCCCCCCC(=O)N[C@H](CCC(=O)N[C@@H](CCCCN)C(=O)O)C(=O)O`, for which the pEC50 was 9.24.

(Values after ChEMBL document CHEMBL1687899, “Structure-activity relationships in nucleotide oligomerization domain 1 (Nod1) agonistic γ-glutamyldiaminopimelic acid derivatives” (J Med Chem, 2011).)
